From ChEMBL document CHEMBL1124947, “Cationic antiprotozoal drugs. Trypanocidal activity of 2-(4'-formylphenyl)imidazo[1,2-a]pyridinium guanylhydrazones and related derivatives of quaternary heteroaromatic compounds” (J Med Chem, 1990)

Experiments:
Mus musculus [1] = test: Trypanocidal Activity at I.C.E. value 0.68 when administered subcutaneously.; format: functional
Outline: (§1)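 Mice, in groups of five per dose, were given a standard inoculum of blood-stage T. rhodesiense that is lethal to all untreated controls, then dosed subcutaneously. Usually 11 dose levels were used (2^n × 0.42 mg/kg).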

Mus musculus [2] = test: Trypanocidal Activity at I.C.E. value 0.53 when administered perorally.; format: functional
Mus musculus [3] = test: Trypanocidal Activity at I.C.E. value 0.58 when administered subcutaneously.; format: functional; outline: as §1
Mus musculus [4] = test: Trypanocidal Activity at I.C.E. value 0.51 when administered perorally.; format: functional
Mus musculus [5] = test: Trypanocidal Activity at I.C.E. value 0.79 when administered subcutaneously.; format: functional; outline: as §1
Mus musculus [6] = test: Trypanocidal Activity at I.C.E. value >0.5 when administered perorally.; format: functional
Mus musculus [7] = test: Trypanocidal Activity at I.C.E. value 0.48 when administered perorally.; format: functional
Mus musculus [8] = test: Fraction of mice that were cured after oral administration at a dose of 424 mg/kg and I.C.E. value of 0.84; format: functional
Mus musculus [9] = test: Fraction of mice that were cured after oral administration at a dose of 53 mg/kg and I.C.E. value of 0.84; format: functional
Mus musculus [10] = test: Fraction of mice that were cured after oral administration at a dose of 6.6 mg/kg and I.C.E. value of 0.84; format: functional
Mus musculus [11] = test: Fraction of mice that were cured after subcutaneous administration at a dose of 0.42 mg/kg and I.C.E. value of 0.54; format: functional
Mus musculus [12] = test: Fraction of mice that were cured after subcutaneous administration at a dose of 0.83 mg/kg and I.C.E. value of 0.54; format: functional
Mus musculus [13] = test: Fraction of mice that were cured after subcutaneous administration at a dose of 1.67 mg/kg and I.C.E. value of 0.54; format: functional
Mus musculus [14] = test: Fraction of mice that were cured after subcutaneous administration at a dose of 106 mg/kg and I.C.E. value of 0.54; format: functional
Mus musculus [15] = test: Fraction of mice that were cured after subcutaneous administration at a dose of 13 mg/kg and I.C.E. value of 0.54; format: functional
Mus musculus [16] = test: Fraction of mice that were cured after oral administration at a dose of 26 mg/kg and I.C.E. value of 0.84; format: functional
Mus musculus [17] = test: Fraction of mice that were cured after oral administration at a dose of 3.3 mg/kg and I.C.E. value of 0.84; format: functional
Mus musculus [18] = test: Fraction of mice that were cured after oral administration at a dose of 0.42 mg/kg and I.C.E. value of 0.84; format: functional
Mus musculus [19] = test: Trypanocidal Activity at I.C.E. value 0.54 when administered subcutaneously.; format: functional
Outline: (§2)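 Blood-stage T. rhodesiense infection came from a standard inoculum lethal to all untreated mice. Drug was given by subcutaneous injection to groups of five mice. Survival beyond 30 days counted as cure. […] Sub-curative doses scored 0, and data were normalized at each dose.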

Mus musculus [20] = test: Fraction of mice that were cured after subcutaneous administration at a dose of 424 mg/kg and I.C.E. value of 0.54; format: functional
Mus musculus [21] = test: Fraction of mice that were cured after subcutaneous administration at a dose of 53 mg/kg and I.C.E. value of 0.54; format: functional
Mus musculus [22] = test: Fraction of mice that were cured after subcutaneous administration at a dose of 6.6 mg/kg and I.C.E. value of 0.54; format: functional
Mus musculus [23] = test: Curative activity of the Compound after Subcutaneous administration at a dose of 6.6 mg/kg and I.C.E. value of 0.54 for 30 days; 5/5; format: functional
Mus musculus [24] = test: Curative activity of the Compound after oral administration at a dose of 106 mg/kg ( T-Toxic)and I.C.E. value of 0.49 for 30 days; 5/5; format: functional
Mus musculus [25] = test: Curative activity of the Compound after oral administration at a dose of 13 mg/kg and I.C.E. value of 0.49 for 30 days; 2/5; format: functional
Mus musculus [26] = test: Curative activity of the Compound after oral administration at a dose of 212 mg/kg ( T-Toxic)and I.C.E. value of 0.49 for 30 days; 5/5; format: functional
Mus musculus [27] = test: Fraction of mice that were cured after subcutaneous administration at a dose of 212 mg/kg and I.C.E. value of 0.54; format: functional
Mus musculus [28] = test: Fraction of mice that were cured after subcutaneous administration at a dose of 26 mg/kg and I.C.E. value of 0.54; format: functional
Mus musculus [29] = test: Fraction of mice that were cured after subcutaneous administration at a dose of 3.3 mg/kg and I.C.E. value of 0.54; format: functional
Mus musculus [30] = test: Curative activity of the Compound after Subcutaneous administration at a dose of 3.3 mg/kg and I.C.E. value of 0.54 for 30 days; 24/25; format: functional
Mus musculus [31] = test: Curative activity of the Compound after Subcutaneous administration at a dose of 0.42 mg/kg and I.C.E. value of 0.54 for 30 days; 2/5; format: functional
Mus musculus [32] = test: Curative activity of the Compound after Subcutaneous administration at a dose of 0.83 mg/kg and I.C.E. value of 0.54 for 30 days; 27/30; format: functional
Mus musculus [33] = test: Curative activity of the Compound after oral administration at a dose of 424 mg/kg ( T-Toxic)and I.C.E. value of 0.49 for 30 days; 10/10; format: functional
Mus musculus [34] = test: Curative activity of the Compound after oral administration at a dose of 53 mg/kg ( T-Toxic) and I.C.E. value of 0.49 for 30 days; 5/5; format: functional
Mus musculus [35] = test: Curative activity of the Compound after Subcutaneous administration at a dose of 1.67 mg/kg and I.C.E. value of 0.54 for 30 days; 10/10; format: functional
Mus musculus [36] = test: Curative activity of the Compound after Subcutaneous administration at a dose of 13 mg/kg and I.C.E. value of 0.54 for 30 days; 10/10; format: functional
Mus musculus [37] = test: Curative activity of the Compound after Subcutaneous administration at a dose of 26 mg/kg ( T-Toxic) and I.C.E. value of 0.54 for 30 days; 11/15; format: functional
Mus musculus [38] = test: Fraction of mice that were cured after oral administration at a dose of 0.83 mg/kg and I.C.E. value of 0.84; format: functional
Mus musculus [39] = test: Fraction of mice that were cured after oral administration at a dose of 1.67 mg/kg and I.C.E. value of 0.84; format: functional
Mus musculus [40] = test: Fraction of mice that were cured after oral administration at a dose of 13 mg/kg and I.C.E. value of 0.84; format: functional
Mus musculus [41] = test: Fraction of mice that were cured after oral administration at a dose of 212 mg/kg and I.C.E. value of 0.84; format: functional
Mus musculus [42] = test: Curative activity of the Compound after oral administration at a dose of 26 mg/kg and I.C.E. value of 0.49 for 30 days; 10/10; format: functional
Mus musculus [43] = test: Fraction of mice that were cured after oral administration at a dose of 106 mg/kg and I.C.E. value of 0.49
Mus musculus [44] = test: Trypanocidal Activity at I.C.E. value 0.65 when administered perorally.; format: functional
Mus musculus [45] = test: Trypanocidal Activity at I.C.E. value 0.48 when administered subcutaneously.; format: functional; outline: as §2
Mus musculus [46] = test: Trypanocidal Activity at I.C.E. value 0.67 when administered subcutaneously.; format: functional; outline: as §1
Mus musculus [47] = test: Trypanocidal Activity at I.C.E. value 0.7 when administered subcutaneously.; format: functional; outline: as §1
Mus musculus [48] = test: Trypanocidal Activity at I.C.E. value 0.53 when administered subcutaneously.; format: functional; outline: as §2
Mus musculus [49] = test: Trypanocidal Activity at I.C.E. value 0.16 when administered perorally.; format: functional
Mus musculus [50] = test: Trypanocidal Activity at I.C.E. value 0.31 when administered subcutaneously.; format: functional; outline: as §2
Mus musculus [51] = test: Trypanocidal Activity at I.C.E. value 0.77 when administered subcutaneously.; format: functional; outline: as §1
Mus musculus [52] = test: Trypanocidal Activity at I.C.E. value 0.28 when administered subcutaneously.; format: functional; outline: as §2
Mus musculus [53] = test: Trypanocidal Activity at I.C.E. value 0.65 when administered subcutaneously.; format: functional; outline: as §1
[54] = test system: Trypanosoma brucei rhodesiense; test: In Vitro Trypanosomal activity in rats was measured uptake of radiolabeled Leucine; format: functional; conditions: read-out: ID50 (the source's name)
Outline: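 Trypanosomes harvested from infected rats, cultured 3 h with several concentrations of drug, usually 0.1–100 µg/mL. Radiolabeled L-leucine uptake measured. ID50 is the concentration in µg/mL giving 50% inhibition of incorporation.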

[55] = test system: Trypanosoma brucei rhodesiense; test: In Vitro Trypanosomal activity in rats was measured uptake of radiolabeled Thymidine; format: functional; conditions: read-out: ID50 (the source's name)
Outline: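 Parasites harvested from infected rats and incubated 3 h across a drug concentration series, usually 0.1–100 µg/mL. Incorporation of radiolabeled thymidine measured. ID50 is the concentration (µg/mL) producing 50% inhibition.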

Br.Cn1c(COc2ccc(/C=N/NC3=NCCN3)cc2)[n+](C)c2ccccc21.[Br-]
CD50 (Mus musculus [1]): 0.2 mg/kg
CD50 (Mus musculus [2]): 13 mg/kg

Br.C[n+]1c(-c2ccc(/C=C/C=N/NC3=NCCCN3)cc2)cn2ccccc21.[Br-]
CD50 (Mus musculus [3]): 0.06 mg/kg
CD50 (Mus musculus [4]): 13 mg/kg

Br.C[n+]1c(/C=C/c2ccc(/C=N/NC3=NCCN3)cc2)cn2ccccc21.[Br-]
CD50 (Mus musculus [5]): 0.2 mg/kg
CD50 (Mus musculus [6]): 13 mg/kg

C[n+]1c(-c2ccc(/C=N/NC(=N)N)cc2)cn2ccccc21.Cc1ccc(S(=O)(=O)O)cc1.Cc1ccc(S(=O)(=O)[O-])cc1
CD50 (Mus musculus [7]): 26 mg/kg
Fraction cured (Mus musculus [8]): 1
Fraction cured (Mus musculus [9]): 1
Fraction cured (Mus musculus [10]): 0
Fraction cured (Mus musculus [11]): 0.4
Fraction cured (Mus musculus [12]): 0.9
Fraction cured (Mus musculus [13]): 1
Fraction cured (Mus musculus [14]): 0
Fraction cured (Mus musculus [15]): 1
Fraction cured (Mus musculus [16]): 1
Fraction cured (Mus musculus [17]): 0
Fraction cured (Mus musculus [18]): 0
CD50 (Mus musculus [19]): 0.8 mg/kg
Fraction cured (Mus musculus [20]): 0
Fraction cured (Mus musculus [21]): 0
Fraction cured (Mus musculus [22]): 1
Survivors (Mus musculus [23]): 5
Survivors (Mus musculus [24]): 5
Survivors (Mus musculus [25]): 2
Survivors (Mus musculus [26]): 5
Fraction cured (Mus musculus [27]): 0
Fraction cured (Mus musculus [28]): 0.73
Fraction cured (Mus musculus [29]): 0.96
Survivors (Mus musculus [30]): 24
Survivors (Mus musculus [31]): 2
Survivors (Mus musculus [32]): 27
Survivors (Mus musculus [33]): 10
Survivors (Mus musculus [34]): 5
Survivors (Mus musculus [35]): 10
Survivors (Mus musculus [36]): 10
Survivors (Mus musculus [37]): 11
Fraction cured (Mus musculus [38]): 0
Fraction cured (Mus musculus [39]): 0
Fraction cured (Mus musculus [40]): 0.4
Fraction cured (Mus musculus [41]): 1
Survivors (Mus musculus [42]): 10
Fraction cured (Mus musculus [43]): 1

CN(C)C(=N)N/N=C/c1ccc(-c2cn3ccccc3[n+]2C)cc1.I.[I-]
CD50 (Mus musculus [44]): 6.6 mg/kg
CD50 (Mus musculus [45]): 0.2 mg/kg

Br.Cc1cccc2n1cc(COc1ccc(/C=N/NC3=NCCCN3)cc1)[n+]2C.[Br-]
CD50 (Mus musculus [46]): 0.4 mg/kg
CD50 (Mus musculus [47]): 0.8 mg/kg

Br.Cc1ccn2cc(-c3ccc(/C=N/NC(=N)N4CCOCC4)cc3)[n+](C)c2c1.[Br-]
CD50 (Mus musculus [48]): 0.4 mg/kg

Br.C[n+]1ccccc1COc1ccc(/C=N/NC2=NCCCN2)cc1.[Br-]
CD50 (Mus musculus [49]): 212 mg/kg
CD50 (Mus musculus [50]): 6.6 mg/kg

Br.Cc1ccc2n(c1)cc(/C=C/c1ccc(/C=N/NC(=N)N3CCCC3)cc1)[n+]2C.[Br-]
CD50 (Mus musculus [51]): 0.4 mg/kg

Cc1ccc2n(c1)cc(-c1ccc(/C=N/Nc3nccs3)cc1)[n+]2C.[Br-]
CD50 (Mus musculus [52]): 106 mg/kg

C[n+]1c(-c2ccc(/C=N/Nc3nc[nH]n3)cc2)cn2ccccc21.[Br-]
CD50 (Mus musculus [53]): 0.8 mg/kg
IC50 [54]: > 10 µg/mL
IC50 [55]: 0.5 µg/mL
